# Data taken from ChEMBL document CHEMBL4138161, “Discovery of simplified sampangine derivatives as novel fungal biofilm inhibitors” (Eur J Med Chem, 2018).
# The source made the active and inactive calls. The calls are words filed in the database; no cut-off is given here.
# Assays:
# Staphylococcus aureus = test: Antibacterial activity against Staphylococcus aureus NRS271 after 24 hrs; type: functional; conditions: NRS271, 24 h
# Candida albicans [1] = test: Antifungal activity against Candida albicans SC5314 after 24 hrs by spectrophotometric analysis; type: functional; conditions: SC5314, 24 h
# Method in brief: (§1)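 Broth microdilution in RPMI 1640, inoculum 5×10^3 CFU/mL, compounds from 6.4 mg/mL DMSO stocks, 35 ℃ for 24 h. Growth read as OD600; MIC80 taken as lowest concentration giving 80% growth inhibition. Triplicate.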
# Candida parapsilosis = test: Antifungal activity against Candida parapsilosis 22019 after 24 hrs by spectrophotometric analysis; type: functional; conditions: Lodderomyces parapsilosis, 22019, 24 h; method in brief: as §1
# Cryptococcus neoformans = test: Antifungal activity against Cryptococcus neoformans 32609 after 24 hrs by spectrophotometric analysis; type: functional; conditions: Cryptococcus neoformans, 32609, 24 h; method in brief: as §1
# Aspergillus fumigatus = test: Antifungal activity against Aspergillus fumigatus 07544 after 24 hrs by spectrophotometric analysis; type: functional; conditions: Aspergillus fumigatus, 07544, 24 h; method in brief: as §1
# Trichophyton rubrum = test: Antifungal activity against Trichophyton rubrum Cmccftla after 24 hrs by spectrophotometric analysis; type: functional; method in brief: as §1
# Nannizzia gypsea = test: Antifungal activity against Microsporum gypseum Cmccfmza after 24 hrs by spectrophotometric analysis; type: functional; method in brief: as §1
# Candida albicans [2] = test: Antifungal activity against Candida albicans SC5314 after 48 hrs by spectrophotometric analysis; type: functional; conditions: SC5314, 48 h
# Candida albicans [3] = test: Antifungal activity against fluconazole-resistant Candida albicans clinical isolate 032 after 24 hrs by spectrophotometric analysis; type: functional; conditions: isolate 032, 24 h
# Method in brief: (§2)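 Broth microdilution (MIC80) against fluconazole-resistant clinical C. albicans isolates from a Shanghai hospital. Strains were grown in YPD at 30 ℃. Compounds came from 6.4 mg/mL DMSO stocks and were tested over a concentration series on 5×10^3 CFU/mL inoculum in RPMI 1640 at 35 ℃ for 24 h. OD600 was read; MIC80 is the lowest concentration giving 80% growth inhibition. Done in triplicate.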
# Candida albicans [4] = test: Antifungal activity against fluconazole-resistant Candida albicans clinical isolate 1010 after 24 hrs by spectrophotometric analysis; type: functional; conditions: isolate 1010, 24 h; method in brief: as §2
# Candida albicans [5] = test: Antifungal activity against fluconazole-resistant Candida albicans isolate J38 clinical isolate after 24 hrs by spectrophotometric analysis; type: functional; conditions: isolate J38, 24 h; method in brief: as §2
# Candida albicans [6] = test: Antifungal activity against fluconazole-resistant Candida albicans isolate Chang7 clinical isolate after 24 hrs by spectrophotometric analysis; type: functional; conditions: isolate Chang7, 24 h; method in brief: as §2
# Candida albicans [7] = test: Fungicidal activity against Candida albicans SC5314 assessed as reduction in colony forming units at 0.8 ug/ml after 48 hrs by time-kill assay; type: functional, organism-based
# Method in brief: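 Time-kill: overnight cells PBS-washed, resuspended in RPMI 1640 at 1×10^6 cells/mL with compound, shaken at 200 rpm at 30 ℃. At set time points, dilutions plated on YPD agar and colonies counted after 48 h at 30 ℃. Three independent runs.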
# Candida albicans [8] = test: Antibiofilm activity against Candida albicans SC5314 assessed as disruption of biofilm formation at 0.8 ug/ml after 24 hrs by scanning electron microscopic analysis; type: functional, organism-based
# Method in brief: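 Biofilm SEM: cells adhered to poly-L-lysine-coated glass disks, 90 min static at 37°C; non-adherent cells removed, then grown in fresh RPMI 1640 with compound at 37°C for 24 h. Fixed in 2% glutaraldehyde in 0.15 M sodium cacodylate (pH 7.2) for 2 h, graded ethanol dehydration, dried 1 h, gold-coated and imaged by SEM.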
# Candida albicans [9] = test: Antibiofilm activity against Candida albicans SC5314 assessed inhibition of yeast-to-hypha morphological transition at 0.25 ug/ml after 3 hrs; type: functional, organism-based
# Method in brief: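 Cells were induced to form hyphae in YPD with 10% (vol/vol) fetal bovine serum at 37°C for 3 h with compound. Cell morphology was then photographed. Strains were routinely grown beforehand in YPD at 30°C with shaking.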
# Candida albicans [10] = test: Antibiofilm activity against Candida albicans SC5314 assessed inhibition of yeast-to-hypha morphological transition at 0.5 ug/ml after 3 hrs; type: functional, organism-based
# Method in brief: (§3)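 Yeast-to-hypha transition in YPD with 10% (v/v) FBS across compound concentrations; cell morphology photographed after 3 h at 37°C.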
# Candida albicans [11] = test: Antibiofilm activity against Candida albicans SC5314 cultured in YPD media containing 10% FBS assessed inhibition of yeast-to-hypha morphological transition after 3 hrs; type: functional, organism-based; method in brief: as §3
# Candida albicans [12] = test: Antibiofilm activity against Candida albicans SC5314 cultured in Spider media assessed inhibition of yeast-to-hypha morphological transition after 3 hrs; type: functional, organism-based
# Method in brief: (§4)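 Hyphal induction in Lee's (pH 6.8), Spider, SLAD or RPMI 1640 medium with compound; morphology assessed by microscopy.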
# Candida albicans [13] = test: Antibiofilm activity against Candida albicans SC5314 cultured in SLAD media assessed inhibition of yeast-to-hypha morphological transition after 3 hrs; type: functional, organism-based; method in brief: as §4
# Candida albicans [14] = test: Antibiofilm activity against Candida albicans SC5314 assessed down regulation of ECE1 gene at 0.4 ug/ml after 1 hr by qRT-PCR analysis; type: functional, organism-based
# Method in brief: (§5)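 Biofilm grown in dishes with 0.4 µg/mL compound or DMSO control for 1 h; total RNA isolated and transcripts quantified by real-time RT-PCR. Normalized to 18S rRNA, expressed as fold change vs untreated SC5314. Mean ± SD of three independent experiments.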
# Candida albicans [15] = test: Antibiofilm activity against Candida albicans SC5314 assessed down regulation of HGC1 gene at 0.4 ug/ml after 1 hr by qRT-PCR analysis; type: functional, organism-based; method in brief: as §5
# Candida albicans [16] = test: Antibiofilm activity against Candida albicans SC5314 assessed down regulation of HWP1 gene at 0.4 ug/ml after 1 hr by qRT-PCR analysis; type: functional, organism-based; method in brief: as §5
# Candida albicans [17] = test: Antibiofilm activity against Candida albicans SC5314 assessed down regulation of ALS3 gene at 0.4 ug/ml after 1 hr by qRT-PCR analysis; type: functional, organism-based; method in brief: as §5
# Candida albicans [18] = test: Antibiofilm activity against Candida albicans SC5314 assessed down regulation of EAP1 gene at 0.4 ug/ml after 1 hr by qRT-PCR analysis; type: functional, organism-based; method in brief: as §5
# Candida albicans [19] = test: Antibiofilm activity against Candida albicans SC5314 assessed down regulation of RAS1 gene at 0.4 ug/ml after 1 hr by qRT-PCR analysis; type: functional, organism-based; method in brief: as §5
# Candida albicans [20] = test: Antibiofilm activity against Candida albicans SC5314 assessed down regulation of CYR1 gene at 0.4 ug/ml after 1 hr by qRT-PCR analysis; type: functional, organism-based; method in brief: as §5
# Candida albicans [21] = test: Antibiofilm activity against Candida albicans SC5314 assessed down regulation of EFG1 gene at 0.4 ug/ml after 1 hr by qRT-PCR analysis; type: functional, organism-based; method in brief: as §5
# Candida albicans [22] = test: Antibiofilm activity against Candida albicans SC5314 assessed down regulation of CEK1 gene at 0.4 ug/ml after 1 hr by qRT-PCR analysis; type: functional, organism-based; method in brief: as §5
# Candida albicans [23] = test: Antibiofilm activity against Candida albicans SC5314 assessed down regulation of CPH1 gene at 0.4 ug/ml after 1 hr by qRT-PCR analysis; type: functional, organism-based; method in brief: as §5
# Candida albicans [24] = test: Antibiofilm activity against Candida albicans SC5314 assessed inhibition of cellular surface hydrophobicity at 0.2 to 1.6 ug/ml incubated for 24 hrs; type: functional, organism-based
# Method in brief: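 Biofilms treated with compound for 24 h were detached and resuspended in PBS to OD600 1.0. Suspension was vortexed with octane (4:1 by volume) for 3 min, then left 3 min at room temperature to separate. Aqueous-phase OD600 was compared with a no-octane control as (control − overlay)/control × 100%. Three replicates per group across three independent experiments.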
Structure (SMILES),MIC80 (Staphylococcus aureus) [µg/mL],MIC80 (Candida albicans [1]) [µg/mL],MIC80 (Candida parapsilosis) [µg/mL],MIC80 (Cryptococcus neoformans) [µg/mL],MIC80 (Aspergillus fumigatus) [µg/mL],MIC80 (Trichophyton rubrum) [µg/mL],MIC80 (Nannizzia gypsea) [µg/mL],MIC80 (Candida albicans [2]) [µg/mL],MIC80 (Candida albicans [3]) [µg/mL],MIC80 (Candida albicans [4]) [µg/mL],MIC80 (Candida albicans [5]) [µg/mL],MIC80 (Candida albicans [6]) [µg/mL],Activity (Candida albicans [7]),Activity (Candida albicans [8]),Activity (Candida albicans [9]),Activity (Candida albicans [10]),Activity (Candida albicans [11]),Activity (Candida albicans [12]),Activity (Candida albicans [13]),Activity (Candida albicans [14]),further results
CCc1ccnc2c1C(=O)c1sc([N+](=O)[O-])cc1C2=O,> 128,0.5,1,1,4,0.5,2,0.25,0.5,0.25,0.25,0.25,Active,Active,Active,Active,Dose-dependent effect,Dose-dependent effect,Dose-dependent effect,Active,Activity (Candida albicans [15]): Active; Activity (Candida albicans [16]): Active; Activity (Candida albicans [17]): Active; Activity (Candida albicans [18]): Active; Activity (Candida albicans [19]): Active; Activity (Candida albicans [20]): Active; Activity (Candida albicans [21]): Active; Activity (Candida albicans [22]): Active; Activity (Candida albicans [23]): Active; Activity (Candida albicans [24]): Active
CCCc1ccnc2c1C(=O)c1sc([N+](=O)[O-])cc1C2=O,> 128,0.5,0.5,1,4,2,2,0.5,1,0.5,1,1,Active,Active,Active,Active,Dose-dependent effect,Dose-dependent effect,Dose-dependent effect,Active,Activity (Candida albicans [15]): Active; Activity (Candida albicans [16]): Active; Activity (Candida albicans [17]): Active; Activity (Candida albicans [18]): Active; Activity (Candida albicans [19]): Active; Activity (Candida albicans [20]): Active; Activity (Candida albicans [21]): Active; Activity (Candida albicans [22]): Active; Activity (Candida albicans [23]): Active; Activity (Candida albicans [24]): Active
